MsrA act = activators of bovine methionine sulfoxide reductase A | purified bovine MsrA, absorbance read-out | activation, % at 10.6 µM | actives 0.3% (n = 360,000); in the data active = activation above about 7.5%
p-CIP stab down = lowers stability of the mouse p/CIP coactivator protein; F442A p/CIP-EGFP cells, EGFP fluorescence, 16 h; decrease of EGFP signal, % at 10 µM; actives 0.01% (n = 290,000); Q05BA5;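 active = EGFP signal decrease of at least 30% at 10 µM or well 3 SD below plate mean, unless failing retest; inactive = the rest, including hits failing retest or dose response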
Target sequence (Q05BA5 1-1403): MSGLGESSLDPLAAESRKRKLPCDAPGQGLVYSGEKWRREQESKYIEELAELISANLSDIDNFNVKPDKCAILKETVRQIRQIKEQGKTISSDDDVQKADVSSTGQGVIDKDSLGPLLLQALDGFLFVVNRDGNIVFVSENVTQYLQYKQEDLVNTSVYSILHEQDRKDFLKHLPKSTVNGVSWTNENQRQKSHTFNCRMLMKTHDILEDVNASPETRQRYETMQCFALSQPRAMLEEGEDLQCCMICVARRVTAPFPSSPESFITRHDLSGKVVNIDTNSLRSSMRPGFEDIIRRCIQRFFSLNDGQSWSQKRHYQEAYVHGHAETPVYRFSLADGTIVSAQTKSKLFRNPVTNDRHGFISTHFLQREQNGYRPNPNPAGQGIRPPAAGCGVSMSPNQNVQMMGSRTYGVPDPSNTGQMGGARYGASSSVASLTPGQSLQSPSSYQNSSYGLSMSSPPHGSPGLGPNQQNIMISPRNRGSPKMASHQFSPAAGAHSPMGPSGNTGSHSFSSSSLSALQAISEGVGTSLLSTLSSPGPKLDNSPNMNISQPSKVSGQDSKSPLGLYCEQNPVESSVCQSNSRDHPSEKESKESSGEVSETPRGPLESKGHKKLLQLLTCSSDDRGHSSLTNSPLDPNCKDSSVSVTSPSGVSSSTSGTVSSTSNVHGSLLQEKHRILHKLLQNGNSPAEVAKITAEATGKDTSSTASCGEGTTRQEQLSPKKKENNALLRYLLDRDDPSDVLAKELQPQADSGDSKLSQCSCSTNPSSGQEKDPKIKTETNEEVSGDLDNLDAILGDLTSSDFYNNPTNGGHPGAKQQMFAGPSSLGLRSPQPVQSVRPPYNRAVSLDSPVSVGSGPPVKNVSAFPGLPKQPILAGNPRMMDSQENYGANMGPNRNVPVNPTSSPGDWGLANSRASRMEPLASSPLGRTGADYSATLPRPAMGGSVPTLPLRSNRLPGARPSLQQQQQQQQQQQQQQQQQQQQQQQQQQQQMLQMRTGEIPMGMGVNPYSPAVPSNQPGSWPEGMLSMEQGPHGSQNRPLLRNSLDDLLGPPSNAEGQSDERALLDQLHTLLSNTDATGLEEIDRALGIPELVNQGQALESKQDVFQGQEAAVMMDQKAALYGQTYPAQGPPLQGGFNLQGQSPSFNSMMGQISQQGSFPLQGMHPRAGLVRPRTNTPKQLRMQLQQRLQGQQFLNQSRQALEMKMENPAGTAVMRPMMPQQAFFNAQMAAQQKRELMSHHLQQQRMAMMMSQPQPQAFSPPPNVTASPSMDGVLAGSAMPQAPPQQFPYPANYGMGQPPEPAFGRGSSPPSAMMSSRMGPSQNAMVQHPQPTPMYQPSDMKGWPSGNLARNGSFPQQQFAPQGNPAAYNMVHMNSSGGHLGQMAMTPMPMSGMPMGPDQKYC
MsrA inhibitor = inhibitors of bovine MsrA. actives 0.75% (n = 360,000). purified bovine MsrA, absorbance read-out. inhibition, % at 15.5 µM; in the data active = inhibition above about 4.5%
MT1-MMP act inh = blocks activation of human MT1-MMP | HT1080 RFP-PRO-GFP cells, GFP/RFP ratio fluorescence, overnight; percent of plate control window, DMSO zero | P50281 | GFP/RFP ratio change, % at 20 µM | actives 0.061% (n = 360,000);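 active = GFP/RFP ratio change of at least 30% with cell ATP level not reduced by more than half and red fluorescence within 50% of control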
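Assay system – RFP-PRO-GFP reporter HT1080 cells · Compound dosing – single dose of 20 µM compound, 1% DMSO final · Incubation – overnight compound exposure at 37 °C · Measure – GFP/RFP fluorescence ratio · Benchmarks – DMSO wells and RFP-L50D-GFP cells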
SKN-1 inh = inhibitors of C. elegans SKN-1; actives 0.49% (n = 360,000); C. elegans VP596 Pgst-4::GFP/RFP ratio, acrylamide-induced, 24 h; inhibition, % at 21.8 µM;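 active = interference check ratio from 0.5 to 1.5 plus GFP to RFP signal ratio inhibition reaching or exceeding a fixed threshold, cut at about 30% in these data, passing the limit was not always enough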
Large screens that a line does not name were inactive. Rows were chosen to be rich in hits. Some 1.6% of all compounds tested hit in one or more screens of this group.

O=[N+]([O-])c1ccc(-c2cnc3ccccc3n2)cc1	none
S=c1[nH]nc(-c2ccco2)n1/N=C/c1c(Cl)cccc1Cl	SKN-1 inh 47
Cc1cc(NC(=O)c2ccco2)ccc1-n1cnnn1	SKN-1 inh 61
O=C(NCC(=O)N(Cc1cccs1)C(C(=O)NC1CCCCC1)c1ccncc1)c1ccco1 (stereo not drawn)	SKN-1 inh 42
Cc1cc(N/C=C/C(=O)c2ccccc2)ccc1Br	none
CCOC(=O)c1c(C)[nH]c(C(=O)COC(=O)c2oc3ccc(OC)cc3c2C)c1C	SKN-1 inh 37
Cc1cc(C)n(C(N)=NC(=O)c2ccc([N+](=O)[O-])cc2)n1	p-CIP stab down 42
C[C@H](O)[C@@H]1CN2CCc3ccc(-c4ccc5c(c4)OCO5)cc3[C@@H]2C[C@@H]1N(C)C(=O)c1cccc(Cl)c1	none (no result: MsrA act, p-CIP stab down, MT1-MMP act inh, SKN-1 inh)
CCCc1nc2c(C)cc(Br)cn2c1Cc1ccccc1OC	none (no result: MsrA act, p-CIP stab down, MT1-MMP act inh, SKN-1 inh)
CCOC(=O)c1nn(-c2ccc(F)cc2)c(=O)c2c(N)scc12	none
Cc1ccc(CCNC(=O)c2coc3nc4ccccc4nc23)cc1	SKN-1 inh 37
COc1ccc(/C=N/NC(=O)c2nnn(-c3nonc3N)c2-c2cccs2)cc1OC	MsrA inhibitor 4.6
O=C(O)C1=C2C(=O)Nc3cccc(c32)C2(C1)C(=O)Nc1ccccc12 (stereo not drawn)	SKN-1 inh 36 (no result: p-CIP stab down)
C[C@@H]1CN(c2ccc(N3CCN(C(=O)OC(C)(C)C)C[C@H]3C)cc2C#N)CCN1Cc1ccccc1	none (no result: MsrA act, p-CIP stab down, MT1-MMP act inh, SKN-1 inh)
COC(=O)CC#C[C@H](C)[C@@H](NS(C)(=O)=O)C1CCCCC1	none (no result: MsrA act, p-CIP stab down, MT1-MMP act inh, SKN-1 inh)
CCN(CC)c1ccc(/C=c2\sc3nc4ccccc4n3c2=O)c(O)c1	SKN-1 inh 45
Fc1ccccc1CSc1ccc(-c2ccco2)nn1	SKN-1 inh 39
CC(=NNc1cc(C)c2cc(C)ccc2n1)c1ccccn1	none (no result: MsrA act, p-CIP stab down, MT1-MMP act inh, SKN-1 inh)
COc1ccc(CNC(C)C(=O)Nc2ccc3ccccc3c2)cc1OC (stereo not drawn)	SKN-1 inh 51
Nc1ccc(O)cc1C(=O)OCC(=O)C12CC3CC(CC(C3)C1)C2	SKN-1 inh 45
Cc1cc(=O)[nH]c(N/N=C/c2cccs2)n1	none
O=C(NN=Cc1ccc(F)c(F)c1)c1ccc(NS(=O)(=O)c2cccs2)cc1	none (no result: p-CIP stab down)
CN(Cc1ccccc1)C(=O)COC(=O)c1cc([N+](=O)[O-])ccc1N1CCOCC1	none (no result: p-CIP stab down)
CCOc1ccc(OCC)c(NC(=O)CSCC(=O)O)c1	SKN-1 inh 36
COC(=O)C1=C(C)N(Cc2ccc(C(F)(F)F)cc2)C(=NCc2ccc(C(F)(F)F)cc2)NC1c1ccccc1C(F)(F)F (stereo not drawn)	none (no result: MsrA act, p-CIP stab down, MT1-MMP act inh, SKN-1 inh)
N#C/C(=C\c1ccc(Cl)cc1Cl)c1n[nH]c(Cn2cncn2)n1	SKN-1 inh 44
O=C(C(=O)N1CCN(S(=O)(=O)c2ccc(F)cc2)CC1)c1cccc(C(F)(F)F)c1	none (no result: MsrA act, p-CIP stab down, MT1-MMP act inh, SKN-1 inh)
C/C(=N\N=C1\NC(=O)CC(C(=O)O)S1)c1ccc(F)cc1 (stereo not drawn)	none
CC(C)C[C@H](NC(=O)C1CC1)C(=O)N1CCC[C@H]1C(=O)NCc1ccccc1	none (no result: MsrA act, p-CIP stab down, MT1-MMP act inh, SKN-1 inh)
Cc1noc(C)c1S(=O)(=O)N1CCCc2nc(-c3ccc(F)cc3)ccc21	none (no result: MsrA act, p-CIP stab down, MT1-MMP act inh, SKN-1 inh)
Cc1cccc(C(=O)O/N=C(\N)c2ccccn2)c1	SKN-1 inh 37
Clc1ccc(Nc2ncnc3c2cnn3-c2ccccc2)cc1	SKN-1 inh 37
Clc1c(-c2ccccc2)nnn1-c1ccccc1	SKN-1 inh 36
C=CCN1[C@H](C)[C@H](c2ccccc2)Oc2cc(Br)ccc2S1(=O)=O	none (no result: MsrA act, p-CIP stab down, MT1-MMP act inh, SKN-1 inh)
Nc1ccc2nc(-c3cccc(-c4nc5ccc(N)cc5[nH]4)c3)[nH]c2c1	MsrA inhibitor 4.6
O=[N+]([O-])c1cccc(N/N=C/c2cc([N+](=O)[O-])ccc2O)c1	none
CCN1C(=O)C2C(c3ccccc3F)NC(Cc3ccc(O)cc3)(C(=O)OC)C2C1=O (stereo not drawn)	SKN-1 inh 37
CN[C@H]1C[C@H]2c3[nH]c4c(-c5ccc6c(c5)OCO6)cccc4c3CCN2C(=O)[C@H]1[C@H](C)O	none (no result: MsrA act, p-CIP stab down, MT1-MMP act inh, SKN-1 inh)
FC(F)(F)c1cnc2c(-c3ccc(Cl)cc3Cl)noc2c1	SKN-1 inh 32
CCOc1ccc2nc(NC(=O)c3ccc(OC)c(S(=O)(=O)N4CCOCC4)c3)sc2c1	none
Cc1ccccc1NC(=O)Cc1nc(COC(=O)c2cccc([N+](=O)[O-])c2)cs1	none
Clc1ccc(OCCSc2ncccn2)cc1	SKN-1 inh 38
COc1cc(-c2ccc3oc(-c4ccsc4)cc(=O)c3c2)cc(OC)c1OC	none (no result: p-CIP stab down)
Cc1ccc2ncnc(Nc3cccc([N+](=O)[O-])c3)c2c1	SKN-1 inh 38
O=C1/C(=C/c2cccs2)SC(=S)N1CC(=O)N1CCCCC1CCO (stereo not drawn)	SKN-1 inh 44

Screening results deposited in PubChem by several laboratories.
